≈ marks a conversion by molar mass, not a printed value.
Tests used:
Assay type in all cases: functional
[1] = system: Mycobacterium tuberculosis; experiment: Antimicrobial activity against Mycobacterium tuberculosis H37Rv ATCC 27294 at 1 to 100 ug/ml after 7 days by resazurin assay
Summary of the method: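 Preliminary screen at three concentrations (1, 10 and 100) by resazurin microtitre assay. Cultures were grown in Middlebrook 7H9 with 10% OADC, and compounds came from 2 mg/mL DMF stocks with DMF controls. Plates were incubated 7 days at 37 °C, and resazurin colour was read after 1 h. Inhibition was scored as no blue-to-pink change.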

[2] = system: Mycobacterium tuberculosis; experiment: Antimicrobial activity against Mycobacterium tuberculosis H37Rv ATCC 27294 after 7 days by resazurin assay; conditions: H37Rv ATCC 27294, 168 h
Summary of the method: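 Resazurin microtitre assay. Cultures were grown in Middlebrook 7H9 with 10% OADC and added to fresh medium in 96-well plates. Test compounds came from 2 mg/mL DMF stocks, with DMF-only controls. Plates were incubated 7 days at 37 °C, then resazurin was added and read after 1 h at 37 °C. MIC was the lowest concentration preventing the blue-to-pink change.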

[3] = system: Rhizopus; experiment: Antimicrobial activity against Rhizopus sp. after 3 to 4 days by serial plate dilution method
Summary of the method: (§1)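 Fungal MIC by serial plate dilution. Sabouraud agar (peptone, D-glucose, agar; pH 5.7) plates seeded with saline spore suspension, dried 1 h at 37 °C. Wells punched and filled with compound in DMSO; DMSO-only control. Triplicate plates held 3–4 days at 37 °C; inhibition zone diameter measured. Amphotericin B positive control. Tested range […] per mL.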

[4] = system: Aspergillus flavus; experiment: Antimicrobial activity against Aspergillus flavus after 3 to 4 days by serial plate dilution method; summary of the method: as §1
[5] = system: Candida albicans; experiment: Antimicrobial activity against Candida albicans after 3 to 4 days by serial plate dilution method; summary of the method: as §1
[6] = system: Klebsiella pneumoniae; experiment: Antimicrobial activity against Klebsiella pneumoniae ATCC 13883 after 16 to 18 hrs by serial plate dilution method
Summary of the method: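 Bacterial MIC by serial dilution in Mueller-Hinton broth adjusted to pH 5.0 with phosphate buffer. Tubes inoculated with standardized bacterial suspension, incubated 16–18 h at 37 °C. MIC read as lowest concentration with no visible growth. Range […] per mL. DMSO as negative control, ciprofloxacin as positive control.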

[7] = system: Escherichia coli; experiment: Antimicrobial activity against Escherichia coli ATCC 25922 after 16 to 18 hrs by […]
[8] = system: Staphylococcus aureus; experiment: Antimicrobial activity against Staphylococcus aureus ATCC 25923 after 16 to 18 hrs by […]
[9] = system: Mycolicibacterium fortuitum; experiment: Antimicrobial activity against Mycobacterium fortuitum ATCC 19542 after 7 days by resazurin assay; conditions: ATCC 19542, 168 h
[10] = system: Mycolicibacterium smegmatis; experiment: Antimicrobial activity against Mycobacterium smegmatis (MC2) ATCC 19420 after 7 days by resazurin assay; conditions: (MC2) ATCC 19420, 168 h

Row | SMILES | inhibition (INH) [1] [%] | MIC [2] [µg/mL] | MIC [3] [µg/mL] | MIC [4] [µg/mL] | MIC [5] [µg/mL] | MIC [6] [µg/mL] | MIC [7] [µg/mL] | MIC [8] [µg/mL] | MIC [9] [µg/mL] | MIC [10] [µg/mL]
1 | COc1cc(NS(=O)(=O)C2(c3ccc(Cl)cc3)CC2)ccc1-n1cnc(Cl)c1 | 90 | 1.25 (≈ 2.85 µM) | 128 (≈ 292 µM) | 64 (≈ 146 µM) | 128 (≈ 292 µM) | 128 (≈ 292 µM) | 64 (≈ 146 µM) | 128 (≈ 292 µM) | 10 (≈ 22.8 µM) | –
2 | COc1cc(NS(=O)(=O)c2ccccc2)ccc1-n1cnc(Cl)c1 | <90 | 5 (≈ 13.7 µM) | 64 (≈ 176 µM) | 128 (≈ 352 µM) | 128 (≈ 352 µM) | 128 (≈ 352 µM) | 64 (≈ 176 µM) | 8 (≈ 22 µM) | – | 10 (≈ 27.5 µM)
3 | COc1ccc(S(=O)(=O)Nc2ccc(-n3cnc(Cl)c3)c(OC)c2)cc1OC | 90 | 1.25 (≈ 2.95 µM) | 128 (≈ 302 µM) | 256 (≈ 604 µM) | 128 (≈ 302 µM) | 256 (≈ 604 µM) | 128 (≈ 302 µM) | 256 (≈ 604 µM) | 1.25 (≈ 2.95 µM) | 1.25 (≈ 2.95 µM)
4 | COc1cc(NS(=O)(=O)c2ccc([N+](=O)[O-])cc2)ccc1-n1cnc(Cl)c1 | 90 | 0.625 (≈ 1.53 µM) | 64 (≈ 157 µM) | 128 (≈ 313 µM) | 256 (≈ 626 µM) | 64 (≈ 157 µM) | 128 (≈ 313 µM) | 128 (≈ 313 µM) | 1.25 (≈ 3.06 µM) | 10 (≈ 24.5 µM)
5 | COc1cc(NS(=O)(=O)c2cccc(C(C)C#N)c2)ccc1-n1cnc(Cl)c1 (centres undefined) | <90 | 2.5 (≈ 6 µM) | 256 (≈ 614 µM) | 128 (≈ 307 µM) | 64 (≈ 154 µM) | 64 (≈ 154 µM) | 128 (≈ 307 µM) | 64 (≈ 154 µM) | – | 2.5 (≈ 6 µM)
6 | COc1cc(NC(=O)c2ccccc2)ccc1-n1cnc(Cl)c1 | <90 | 5 (≈ 15.3 µM) | 128 (≈ 391 µM) | 256 (≈ 781 µM) | 256 (≈ 781 µM) | 128 (≈ 391 µM) | 256 (≈ 781 µM) | 128 (≈ 391 µM) | – | 10 (≈ 30.5 µM)
7 | COc1ccc(C(=O)Nc2ccc(-n3cnc(Cl)c3)c(OC)c2)cc1OC | 0 | – | 256 (≈ 660 µM) | 128 (≈ 330 µM) | > 256 | 256 (≈ 660 µM) | 256 (≈ 660 µM) | > 256 | – | –
8 | COc1cc(NC(=O)c2ccc([N+](=O)[O-])cc2)ccc1-n1cnc(Cl)c1 | <90 | 1.25 (≈ 3.35 µM) | 256 (≈ 687 µM) | > 256 | > 256 | > 256 | > 256 | 256 (≈ 687 µM) | 1.25 (≈ 3.35 µM) | 2.5 (≈ 6.71 µM)
9 | COc1cc(NC(=O)c2cccc(C(C)C#N)c2)ccc1-n1cnc(Cl)c1 (centres undefined) | 90 | 2.5 (≈ 6.56 µM) | 128 (≈ 336 µM) | 256 (≈ 672 µM) | 128 (≈ 336 µM) | 128 (≈ 336 µM) | > 256 | 256 (≈ 672 µM) | 10 (≈ 26.3 µM) | –
10 | COc1cc(NS(=O)(=O)c2ccc(Cl)cc2Cl)ccc1-n1cnc(Cl)c1 | <90 | 5 (≈ 11.6 µM) | 128 (≈ 296 µM) | 64 (≈ 148 µM) | 128 (≈ 296 µM) | 64 (≈ 148 µM) | 4 (≈ 9.24 µM) | 8 (≈ 18.5 µM) | – | –
11 | COc1cc(NS(=O)(=O)c2ccco2)ccc1-n1cnc(Cl)c1 | <90 | 5 (≈ 14.1 µM) | 256 (≈ 724 µM) | 64 (≈ 181 µM) | 128 (≈ 362 µM) | > 256 | 64 (≈ 181 µM) | 128 (≈ 362 µM) | – | 10 (≈ 28.3 µM)
12 | COc1cc(NS(=O)(=O)c2cccc([N+](=O)[O-])c2Cl)ccc1-n1cnc(Cl)c1 | <90 | 2.5 (≈ 5.64 µM) | 256 (≈ 578 µM) | 128 (≈ 289 µM) | 64 (≈ 144 µM) | 32 (≈ 72.2 µM) | 128 (≈ 289 µM) | 8 (≈ 18 µM) | – | 2.5 (≈ 5.64 µM)
13 | COc1cc(F)c(S(=O)(=O)Nc2ccc(-n3cnc(Cl)c3)c(OC)c2)c(C(F)(F)F)c1 | <90 | 5 (≈ 10.4 µM) | 256 (≈ 534 µM) | 128 (≈ 267 µM) | 128 (≈ 267 µM) | 32 (≈ 66.7 µM) | 128 (≈ 267 µM) | 64 (≈ 133 µM) | – | 10 (≈ 20.8 µM)
14 | COc1cc(NS(=O)(=O)c2cccs2)ccc1-n1cnc(Cl)c1 | 90 | 1.25 (≈ 3.38 µM) | 128 (≈ 346 µM) | 256 (≈ 692 µM) | 64 (≈ 173 µM) | 256 (≈ 692 µM) | 64 (≈ 173 µM) | 128 (≈ 346 µM) | 1.25 (≈ 3.38 µM) | 1.25 (≈ 3.38 µM)
15 | COc1cc(NC(=O)c2ccc(Cl)cc2Cl)ccc1-n1cnc(Cl)c1 | <90 | 5 (≈ 12.6 µM) | 128 (≈ 323 µM) | 128 (≈ 323 µM) | > 256 | > 256 | 64 (≈ 161 µM) | 128 (≈ 323 µM) | – | 10 (≈ 25.2 µM)
16 | COc1cc(NC(=O)Cc2cccc(C(F)(F)F)c2)ccc1-n1cnc(Cl)c1 | <90 | 2.5 (≈ 6.1 µM) | > 256 | 256 (≈ 625 µM) | 128 (≈ 312 µM) | 64 (≈ 156 µM) | 256 (≈ 625 µM) | 128 (≈ 312 µM) | 10 (≈ 24.4 µM) | 10 (≈ 24.4 µM)
17 | COc1cc(NC(=O)c2ccco2)ccc1-n1cnc(Cl)c1 | <90 | 5 (≈ 15.7 µM) | > 256 | 128 (≈ 403 µM) | > 256 | > 256 | 128 (≈ 403 µM) | > 256 | – | –
18 | COc1cc(NC(=O)c2cc(F)cc(C(F)(F)F)c2)ccc1-n1cnc(Cl)c1 | 90 | 10 (≈ 24.2 µM) | 128 (≈ 309 µM) | 256 (≈ 619 µM) | 64 (≈ 155 µM) | 64 (≈ 155 µM) | 128 (≈ 309 µM) | 128 (≈ 309 µM) | 10 (≈ 24.2 µM) | –
19 | COc1ccc(C(=O)Nc2ccc(-n3cnc(Cl)c3)c(OC)c2)cc1 | 0 | – | > 256 | 256 (≈ 715 µM) | > 256 | 256 (≈ 715 µM) | > 256 | > 256 | – | –
20 | COc1cc(NC(=O)c2ccc(C(F)(F)F)cc2)ccc1-n1cnc(Cl)c1 | 90 | 1.25 (≈ 3.16 µM) | 64 (≈ 162 µM) | 128 (≈ 323 µM) | 32 (≈ 80.9 µM) | 64 (≈ 162 µM) | 64 (≈ 162 µM) | 128 (≈ 323 µM) | 1.25 (≈ 3.16 µM) | 2.5 (≈ 6.32 µM)
21 | COc1cc(NC(=O)c2cccc([N+](=O)[O-])c2Cl)ccc1-n1cnc(Cl)c1 | 90 | 1.25 (≈ 3.07 µM) | > 256 | 256 (≈ 629 µM) | 128 (≈ 314 µM) | 128 (≈ 314 µM) | > 256 | 128 (≈ 314 µM) | 1.25 (≈ 3.07 µM) | 1.25 (≈ 3.07 µM)
22 | COc1cc(NC(=O)c2c(F)ccc(C(F)(F)F)c2Cl)ccc1-n1cnc(Cl)c1 | <90 | 2.5 (≈ 5.58 µM) | 128 (≈ 286 µM) | > 256 | 128 (≈ 286 µM) | 256 (≈ 571 µM) | 128 (≈ 286 µM) | > 256 | – | 2.5 (≈ 5.58 µM)
23 | COc1cc(F)c(C(=O)Nc2ccc(-n3cnc(Cl)c3)c(OC)c2)c(F)c1 | <90 | 5 (≈ 12.7 µM) | > 256 | 256 (≈ 650 µM) | 256 (≈ 650 µM) | 128 (≈ 325 µM) | > 256 | 256 (≈ 650 µM) | – | –
24 | COc1cc(NC(=O)c2cccs2)ccc1-n1cnc(Cl)c1 | 90 | 5 (≈ 15 µM) | 32 (≈ 95.9 µM) | 64 (≈ 192 µM) | 256 (≈ 767 µM) | 64 (≈ 192 µM) | 128 (≈ 383 µM) | 128 (≈ 383 µM) | 2.5 (≈ 7.49 µM) | 1.25 (≈ 3.74 µM)
25 | COc1cc(NC(=O)C2(c3ccc(Cl)cc3)CC2)ccc1-n1cnc(Cl)c1 | <90 | 2.5 (≈ 6.21 µM) | > 256 | 256 (≈ 636 µM) | > 256 | 256 (≈ 636 µM) | 128 (≈ 318 µM) | 64 (≈ 159 µM) | – | 2.5 (≈ 6.21 µM)
26 | C[C@@H]1[C@H](O)[C@@H](C)/C=C/C=C/C=C/C=C/C=C/C=C/C=C/[C@H](O[C@@H]2O[C@H](C)[C@@H](O)[C@H](N)[C@@H]2O)C[C@@H]2O[C@](O)(C[C@@H](O)C[C@@H](O)[C@H](O)CC[C@@H](O)C[C@@H](O)CC(=O)O[C@H]1C)C[C@H](O)[C@H]2C(=O)O [AMPHOTERICIN B] | – | – | 16 (≈ 17.3 µM) | 8 (≈ 8.66 µM) | 8 (≈ 8.66 µM) | – | – | – | – | –
27 | O=C(O)c1cn(C2CC2)c2cc(N3CCNCC3)c(F)cc2c1=O [CIPROFLOXACIN] | – | – | – | – | – | 16 (≈ 48.3 µM) | – | 8 (≈ 24.1 µM) | – | –
28 | NNC(=O)c1ccncc1 [ISONIAZID] | 95 | 0.7 (≈ 5.1 µM) | – | – | – | – | – | – | 12.5 (≈ 91.1 µM) | 50 (≈ 365 µM)
29 | CO[C@H]1/C=C/O[C@@]2(C)Oc3c(C)c(O)c4c(O)c(c(/C=N/N5CCN(C)CC5)c(O)c4c3C2=O)NC(=O)/C(C)=C\C=C\[C@H](C)[C@H](O)[C@@H](C)[C@@H](O)[C@@H](C)[C@H](OC(C)=O)[C@@H]1C [RIFAMPIN] | 95 | 0.5 (≈ 0.608 µM) | – | – | – | – | – | – | 1.5 (≈ 1.82 µM) | 1.5 (≈ 1.82 µM)

From ChEMBL document CHEMBL3097988, “Synthesis and characterization of new N-(4-(4-chloro-1H-imidazol-1-yl)-3-methoxyphenyl)amide/sulfonamide derivatives as possible antimicrobial and antitubercular agents” (2014)
